Laboratory results: ChEMBL document CHEMBL1127419, “A comparative molecular field analysis model for 6-arylpyrrolo[2,1-d] [1,5]benzothiazepines binding selectively to the mitochondrial benzodiazepine receptor” (J Med Chem, 1994)

Experiments:
Translocator protein [1] = target: T1, Translocator protein (Rattus norvegicus, UniProt P16257); test: (§1) Displacement of [3H]-PK 11195 from rat peripheral (mitochondrial) benzodiazepine receptor
In short: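 Male CD rat (~150 g) cerebral cortex membranes washed in 50 mM phosphate-buffered saline, pH 7.4. 10 mg wet tissue incubated 120 min at 4 °C with 1 nM [3H]PK 11195 and 8–12 drug concentrations. Nonspecific binding defined with 1 μM PK 11195. Filtration, scintillation counting. IC50 by nonlinear curve fitting; triplicate points.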

Translocator protein [2] = target: T1, Translocator protein; test: as §1; remark: listed apart in the source

T1 sequence (P16257 whole entry, looked up): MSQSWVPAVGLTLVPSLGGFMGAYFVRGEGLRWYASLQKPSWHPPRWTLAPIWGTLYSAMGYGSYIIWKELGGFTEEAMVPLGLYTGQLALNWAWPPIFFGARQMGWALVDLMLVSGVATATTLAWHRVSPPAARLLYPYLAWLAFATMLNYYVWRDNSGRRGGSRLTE

SMILES | IC50 (Translocator protein [1]) [µM] | IC50 (Translocator protein [2]) [µM]
COc1ccc(C2=C(OC(=O)c3ccncc3)c3cccn3-c3ccccc3S2)cc1 | 100 | –
COc1ccc(C2=C(OC(C)=O)c3cccn3-c3ccccc3S2(=O)=O)cc1 | 0.631 | –
CC(=O)OC1=C(c2ccccc2)Sc2ccc(C)cc2-n2cccc21 | 0.676 | 0.675
CC(=O)OC1=C(c2ccc(Cl)cc2)Sc2ccccc2-n2cccc21 | 0.0302 | 0.03
O=C1c2cccn2-c2ccccc2S(=O)(=O)C1c1ccccc1 (stereo not given) | 100 | –
CN(C)C(=O)OC1=C(c2ccccc2)Sc2ccccc2-n2cccc21 | 0.00912 | –
CC(=O)OC1=C(c2ccccc2)Sc2ccccc2-n2cccc21 | 0.0195 | –
CCCC(=O)OC1=C(c2ccccc2)Sc2ccccc2-n2cccc21 | 0.0214 | –
CCCC(=O)OC1=C(c2ccc(OC)cc2)Sc2ccccc2-n2cccc21 | 0.0275 | –
CCC(=O)OC1=C(c2ccccc2)Sc2ccccc2-n2cccc21 | 0.0661 | –
CS(=O)(=O)OC1=C(c2ccccc2)Sc2ccccc2-n2cccc21 | 0.0575 | –
CC(=O)OC1=C(c2ccc(F)cc2)Sc2ccccc2-n2cccc21 | 0.0282 | 0.028
CN(C)C(=O)OC1=C(c2ccccc2)Sc2c(Cl)cccc2-n2cccc21 | 0.00398 | 0.004
COc1ccc(C2=C(OC(C)=O)c3cccn3-c3cccc(Cl)c3S2)cc1 | 0.0204 | –
CC(=O)OC1=C(c2ccccc2F)Sc2ccccc2-n2cccc21 | 0.038 | 0.038
COc1ccc(C2=C(OC(=O)N(C)C)c3cccn3-c3cc(C(F)(F)F)ccc3S2)cc1 | 0.295 | –
CCCCCC(=O)OC1=C(c2ccccc2)Sc2ccccc2-n2cccc21 | 0.0234 | –
CC(=O)OC1=C(c2ccccc2)Sc2cc(C)ccc2-n2cccc21 | 0.112 | 0.112
COc1ccc(C2=C(OC(=O)N(C)C)c3cccn3-c3ccccc3S2)cc1 | 0.00912 | –
COc1ccc(C2=C(OC(=O)c3cc(OC)c(OC)c(OC)c3)c3cccn3-c3ccccc3S2)cc1 | 100 | –
CCC(=O)OC1=C(c2ccc(OC)cc2)Sc2ccccc2-n2cccc21 | 0.0295 | –
COc1ccc(C2=C(OC(=O)c3cc(OC)c(OC)c(OC)c3)c3cccn3-c3cc(C(F)(F)F)ccc3S2)cc1 | 100 | –
COc1ccc(C2=C(OC(=O)N(C)C)c3cccn3-c3cc(Cl)ccc3S2)cc1 | 0.166 | –
COc1ccc(C2=C(OC(=O)c3cccnc3)c3cccn3-c3ccccc3S2)cc1 | 100 | –
CN(C)C(=O)OC1=C(c2ccccc2F)Sc2ccccc2-n2cccc21 | 0.0309 | 0.031
COc1ccc(C2=C(OC(=O)c3cc(OC)c(OC)c(OC)c3)c3cccn3-c3cc(Cl)ccc3S2)cc1 | 100 | –
CC(=O)OC1=C(c2ccccc2)Sc2c(Cl)cccc2-n2cccc21 | 0.00759 | –
COc1ccc(C2C(=O)c3cccn3-c3ccccc3[S+]2[O-])cc1 (stereo not given) | 22.9 | –
